This note sets out measurements from ChEMBL document CHEMBL1143929, “Synthesis and antiprotozoal activity of novel bis-benzamidino imidazo[1,2-a]pyridines and 5,6,7,8-tetrahydro-imidazo[1,2-a]pyridines” (Bioorg Med Chem, 2008).

The test system of test [1] is Trypanosoma brucei rhodesiense. Put plainly: Antiprotozoan activity against Trypanosoma brucei rhodesiense STIB900. The class given is functional, organism-based.
The subject of test [2] is Trypanosoma brucei rhodesiense. Briefly: Antitrypanosomal activity against Trypanosoma brucei rhodesiense STIB900 infected mouse model assessed as survival at 5 mg/kg, ip after 4 days. The class given is functional. Conditions: route intraperitoneal. The procedure, abridged:
(§1)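 Acute African trypanosomiasis model in mice infected with T. b. rhodesiense STIB900. Diamidines were given intraperitoneally and prodrugs orally, dosed over 4 days. Read-outs were cures (mice surviving parasite-free for 60 days, out of 4) and average days of survival, compared against untreated infected controls.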

Another test relates to Plasmodium falciparum. Briefly: Antiprotozoal activity against Plasmodium falciparum K1. The class given is functional, organism-based.
Test [3] relates to Trypanosoma brucei rhodesiense. Briefly: Antitrypanosomal activity against Trypanosoma brucei rhodesiense STIB900 infected mouse model assessed as survival at 25 mg/kg, po after 4 days. The format is functional. In outline: as §1
The subject of another test is L6. Put plainly: Cytotoxicity against rat L6 cells. The class given is cell-based.
Test [4] relates to Trypanosoma brucei rhodesiense. Briefly: Antitrypanosomal activity against Trypanosoma brucei rhodesiense STIB900 infected mouse model assessed as survival at 20 mg/kg, ip after 4 days. The following applies: route intraperitoneal. The format is functional. The procedure, abridged: as §1
Test [5] is described as follows: Binding affinity to DNA.
The test system of test [6] is Trypanosoma brucei rhodesiense. Put plainly: Antitrypanosomal activity against Trypanosoma brucei rhodesiense STIB900 infected mouse model assessed as survival at 5 mg/kg, po after 4 days. The class given is functional. In outline:
as §1

Broadly, the IC50 is the concentration needed to halve the response being measured. Low values mean greater potency, high ones weaker potency. What is called Kd is a measure of binding affinity in units of concentration.

In the case of `N=C(N)c1ccc(-c2ccc(-c3ccc(C(=N)N)cn3)o2)cc1`, the IC50 (in test [1]; with Plasmodium falciparum) was 6.5 nM throughout. The Survival in test [2] was greater than 54.5 days.
As to `CO/N=C(\N)c1ccc(-c2cn3cc(-c4ccc(/C(N)=N\OC)cc4)nc3c(C)c2C)cc1`, the Survival in test [3] worked out at 15.5 days. Moreover, the values for the IC50 (in test [1]; in the test with Plasmodium falciparum) were 7210 nM and 3250 nM, respectively.
On to `CO/N=C(\N)c1ccc(-c2ccc3nc(-c4ccc(/C(N)=N\OC)cc4)cn3c2)cc1`, for which, in test [3], the Survival came out at 10.75 days. Besides, the IC50 worked out at 825 nM in test [1], 181 nM with Plasmodium falciparum and 6900 nM with L6.
Consider `Cc1c(-c2ccc(C(=N)N)cc2)cn2cc(-c3ccc(C(=N)N)cc3)nc2c1C`, for which the IC50 in test [1] came to 15 nM; in the test with Plasmodium falciparum, 63 nM; in the test on L6, 4700 nM. In test [2], the Survival is greater than 39.5 days.
Consider `N=C(N)c1ccc(-c2cn3c(n2)CCC(c2ccc(C(=N)N)cc2)C3)cc1` (stereo not given), for which the IC50 came to 14 nM in test [1], 85 nM in the test with Plasmodium falciparum and 8900 nM with L6. Further, the Survival in test [2] was 31.25 days; in test [4], greater than 60 days. This compound had a Kd in test [5] of 250 nM.
Take `CO/N=C(\N)c1ccc(-c2cn3cc(-c4ccc(/C(N)=N\OC)cc4)nc3cc2C)cc1`: in test [3], the Survival amounted to 14.5 days. In addition, the 50% inhibitory concentration (IC50) in test [1] was 1740 nM; in the test with Plasmodium falciparum it was 880 nM; in the test on L6, 17000 nM.
For `CO/N=C(\N)c1ccc(-c2cc(C)c3nc(-c4ccc(/C(N)=N\OC)cc4)cn3c2)cc1` the same measures were greater than 20.25 days, 2370 nM, 614 nM and 9500 nM.
`Cc1cc(-c2ccc(C(=N)N)cc2)cn2cc(-c3ccc(C(=N)N)cc3)nc12`: the values for the IC50 (in test [1]; in the test on Plasmodium falciparum; with L6) were 38 nM, 23 nM and 7400 nM, respectively. Moreover, the Survival in test [2] was found to be 14.75 days.
`CO/N=C(\N)c1ccc(-c2ccc(-c3ccc(/C(N)=N/OC)cn3)o2)cc1`: the Survival in test [3] and in test [6] was greater than 60 days each time.
For `N=C(N)c1ccc(-c2ccc3nc(-c4ccc(C(=N)N)cc4)cn3c2)cc1`, the IC50 in test [1] came to 7.5 nM; with Plasmodium falciparum it was 92 nM; with L6, 2500 nM. The Survival in test [4] was determined as 22 days. Besides, the Kd in test [5] worked out at 20 nM.
Turning to `Cc1cc2nc(-c3ccc(C(=N)N)cc3)cn2cc1-c1ccc(C(=N)N)cc1`, the IC50 in test [1] was determined as 13 nM; in the test on Plasmodium falciparum it was 27 nM; with L6, 6800 nM. Moreover, the Survival in test [2] is greater than 37.25 days.
Regarding `N=C(N)c1ccc(-c2ccc(-c3ccc(C(=N)N)cc3)o2)cc1` [FURAMIDINE], the Survival in test [2] came to 35.5 days.
Turning to `CONC(=N)c1ccc(-c2ccc(-c3ccc(C(=N)NOC)cc3)o2)cc1` [PAFURAMIDINE], the Survival in test [3] is greater than 60 days.
